# Activity calls are given as the source filed them. The rule behind the calls is not given here.
# Assays:
# Mus musculus [1] = species on record: Mus musculus; assay: Antiproliferative activity against mouse ME-Hep4 cells assessed as number of viable cells after 72 hrs by MTT assay; type: functional, cell-based
# BGC-823 [2] = assay: Induction of SRC3 recruitment to NurRE in human BGC823 cells after 12 hrs by luciferase/beta-galactosidase reporter assay; type: functional, cell-based
# Method in brief: (§1)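 BGC-823 cells cotransfected with or without SRC-1, SRC-2 or SRC-3, plus NurRE-luciferase reporter and β-galactosidase, then treated for 12 h at a range of concentrations. Fold induction is each luciferase activity relative to non-SRC transfection at the same concentration.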
# [3] = biological target: Nuclear receptor subfamily 4 group A member 1 (Mus musculus) (UniProt P12813); assay: Agonist activity at Nur77 in wild-type mouse C57BL/6 assessed as hexokinase gene at 50 mg/kg, ip within 30 to 300 mins by real-time PCR analysis; type: functional, organism-based; set-up: dose 50 mg/kg
# Mus musculus [4] = assay: Increase in blood glucose level in Nr4a1 deficient mouse C57BL/6 at 50 mg/kg, ip within 30 mins; type: functional; conditions: route intraperitoneal
# Method in brief: (§2)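 C57BL/6 mice (wild-type or Nr4a1-/-, six weeks old) fasted 16 h with water, then given 50 mg kg-1 intraperitoneally. DMSO (50 μl) or injection without vehicle served as controls. Tail-vein blood glucose was read by glucometer at 15, 30, 60, 90, 120, 180 and 300 min. Means ± s.e.m.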
# [5] = biological target: T1, Nuclear receptor subfamily 4immunitygroup A member 1 (Homo sapiens, UniProt P22736); assay: Induction of Nur77-SRC2 interaction in HEK293T cells by GST-pull-down assay; type: cell-based; conditions: HEK-293T
# Method in brief: (§3)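 293T cells transfected with Flag-SRC-1, -2 or -3 and treated at 10⁻⁶ M for 3 h. Lysates were incubated with GST-Nur77 or GST alone, and bound SRC was detected by pull-down against input levels.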
# [6] = biological target: T1, Nuclear receptor subfamily 4immunitygroup A member 1; assay: Agonist activity at nuclear orphan receptor Nur77 in human BGC823 cells bearing beta-galactosidase expression vector assessed as transcriptional activation of thyroid receptor reporter gene after 12 hrs by luciferase assay; type: functional, cell-based; conditions: BGC-823
# BGC-823 [7] = assay: Induction of Nur77 mediated apoptosis in human BGC823 cells assessed as nuclear DNA condensation by flow cytometry assay; type: functional, cell-based
# [8] = biological target: T1, Nuclear receptor subfamily 4immunitygroup A member 1; assay: Agonist activity at nuclear orphan receptor Nur77 expressed in human BGC823 cells co-transfected with pLuc-500 containing Nr4a1 promoter assessed as transcriptional activity; type: functional, cell-based; conditions: BGC-823
# BGC-823 [9] = assay: Induction of SRC2 recruitment to NurRE in human BGC823 cells after 12 hrs by luciferase/beta-galactosidase reporter assay; type: functional, cell-based; method in brief: as §1
# [10] = biological target: Nuclear receptor subfamily 4 group A member 1 (Mus musculus) (UniProt P12813); assay: Agonist activity at Nur77 in wild-type mouse C57BL/6 assessed as hexokinase mRNA at 50 mg/kg, ip after 300 mins by real-time PCR analysis; type: functional, organism-based; set-up: dose 50 mg/kg
# [11] = biological target: T1, Nuclear receptor subfamily 4immunitygroup A member 1; assay: Agonist activity at Nur77 expressed in human gastric cancer BGC823 assessed as transactivation in presence of siRNA against Nur77; type: functional; conditions: Stomach
# [12] = biological target: Nuclear receptor subfamily 4 group A member 2 (Homo sapiens) (UniProt P43354); assay: Agonist activity at nuclear orphan receptor Nurr1 expressed in human BGC823 cells co-transfected with fused GAL4-Nurr1(LBD) assessed as transactivation after 12 hrs by transactivation assay; type: functional, cell-based; conditions: BGC-823
# [13] = biological target: Nuclear receptor subfamily 4 group A member 1 (Mus musculus) (UniProt P12813); assay: Agonist activity at Nur77 in wild-type mouse C57BL/6 assessed as fructose-1,6-bisphosphatase mRNA at 50 mg/kg, ip within 30 mins by real-time PCR analysis relative to control; type: functional, organism-based; set-up: dose 50 mg/kg
# [14] = Antiproliferative activity against human H1299 cells assessed as number of viable cells after 72 hrs by MTT assay; type: functional, NCI-H1299
# [15] = biological target: T1, Nuclear receptor subfamily 4immunitygroup A member 1; assay: Induction of SRC2-enhanced Nur77 transactivational activity in human BGC823 cells after 12 hrs by luciferase/beta-galactosidase reporter assay; type: cell-based; conditions: BGC-823; method in brief: as §1
# Mus musculus [16] = species on record: Mus musculus; assay: Reduction in blood glucose level in insulin treated mouse C57BL/6 within 30 mins; type: functional
# Method in brief: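 C57BL/6 mice fasted 5 h with water, then injected intraperitoneally with insulin (0.5 U kg-1), alone or with compound at 50 mg kg-1. Tail-vein blood glucose was read by glucometer at 15–300 min after treatment. Means ± s.e.m.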
# HepG2 = assay: Antiproliferative activity against human HepG2 cells assessed as number of viable cells after 72 hrs by MTT assay; type: functional, cell-based
# SW-620 = assay: Antiproliferative activity against human SW620 cells assessed as number of viable cells after 72 hrs by MTT assay; type: functional
# Method in brief: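 BGC-823 gastric and SW620 colon cancer cells incubated 72 h with various Csn-B concentrations; viable cells counted by MTT assay.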
# NIH3T3 = assay: Antiproliferative activity against mouse NIH/3T3 cells assessed as number of viable cells after 72 hrs by MTT assay; type: functional, cell-based
# [17] = biological target: T1, Nuclear receptor subfamily 4immunitygroup A member 1; assay: Induction of Nur77-SRC1 interaction in human 293T cells by GST-pull-down assay; type: cell-based; method in brief: as §3
# [18] = biological target: Nuclear receptor subfamily 4 group A member 1 (Mus musculus) (UniProt P12813); assay: Agonist activity at Nur77 in insulin treated mouse C57BL/6 assessed as glucose-6-phosphatase mRNA after 60 mins by real-time PCR relative to control; type: functional
# Mus musculus [19] = assay: Increase in blood glucose level in wild-type mouse C57BL/6 at 50 mg/kg, ip within 30 mins; type: functional; conditions: route intraperitoneal; method in brief: as §2
# [20] = biological target: T1, Nuclear receptor subfamily 4immunitygroup A member 1; assay: Agonist activity at nuclear orphan receptor Nur77 expressed in human BGC823 cells co-transfected with fused GAL4-LBD assessed as transactivation after 12 hrs by luciferase reporter gene assay; type: functional, cell-based, BGC-823
# [21] = biological target: Nuclear receptor subfamily 4 group A member 1 (Mus musculus) (UniProt P12813); assay: Agonist activity at Nur77 in Nr4a1 deficient mouse C57BL/6 assessed as glucose-6-phosphatase mRNA at 50 mg/kg, ip by real-time PCR analysis; type: functional, organism-based; set-up: dose 50 mg/kg
# BGC-823 [22] = assay: Antitumor activity against human BGC823 cells expressing si-Nur77 xenografted in athymic nude mouse BALB/c assessed as apoptotic cells by TUNEL assay; type: functional
# Method in brief: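 Tumors from the subcutaneous BGC-823 xenograft nude mice (wild-type, si-Nur77 or si-Ctrl cells; Csn-B 13 mg kg-1 ip twice weekly or DMSO for 4 weeks) were sectioned and apoptotic cells detected by TUNEL assay.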
# [23] = biological target: Nuclear receptor subfamily 4 group A member 1 (Mus musculus) (UniProt P12813); assay: Agonist activity at Nur77 in wild-type mouse assessed as transcriptional activation of luciferase reporter gene relative to control; type: functional
# Method in brief: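 Nur77, NurRE-luciferase reporter and β-galactosidase combined with in vivo transfection reagent and injected into tail vein of wild-type or Nr4a1-/- C57BL/6 mice (n = 5/group); 5 h later DMSO (50 μl) or Csn-B 50 mg kg-1 ip; liver lysate luciferase read 24 h post-injection; means ± s.e.m.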
# [24] = biological target: T1, Nuclear receptor subfamily 4immunitygroup A member 1; assay: Induction of SRC1-enhanced Nur77 transactivational activity in human BGC823 cells after 12 hrs by luciferase/beta-galactosidase reporter assay; type: cell-based; conditions: BGC-823; method in brief: as §1
# [25] = biological target: T1, Nuclear receptor subfamily 4immunitygroup A member 1; assay: Agonist activity at nuclear orphan receptor Nur77 in human BGC823 cells bearing beta-galactosidase expression vector assessed as transcriptional activation of retinoic acid receptor response element after 12 hrs by luciferase assay; type: functional, cell-based; conditions: BGC-823
# [26] = biological target: T1, Nuclear receptor subfamily 4immunitygroup A member 1; assay: Binding affinity to nuclear orphan receptor Nur77 assessed as conformational change in receptor by CD spectroscopic
# BGC-823 [27] = assay: Induction of Nur77 mediated apoptosis in human BGC823 cells assessed as cytochrome C release […] at 5 uM after 24 hrs by Western blotting analysis; type: functional, cell-based
# [28] = biological target: T1, Nuclear receptor subfamily 4immunitygroup A member 1; assay: Agonist activity at nuclear orphan receptor Nur77 expressed in human BGC823 cells co-transfected with fused GAL4-Y453A assessed as transactivation after 12 hrs by luciferase reporter gene assay; type: functional, cell-based; conditions: BGC-823
# Sequence of Nuclear receptor subfamily 4 group A member 1 (Mus musculus) (P12813 whole entry): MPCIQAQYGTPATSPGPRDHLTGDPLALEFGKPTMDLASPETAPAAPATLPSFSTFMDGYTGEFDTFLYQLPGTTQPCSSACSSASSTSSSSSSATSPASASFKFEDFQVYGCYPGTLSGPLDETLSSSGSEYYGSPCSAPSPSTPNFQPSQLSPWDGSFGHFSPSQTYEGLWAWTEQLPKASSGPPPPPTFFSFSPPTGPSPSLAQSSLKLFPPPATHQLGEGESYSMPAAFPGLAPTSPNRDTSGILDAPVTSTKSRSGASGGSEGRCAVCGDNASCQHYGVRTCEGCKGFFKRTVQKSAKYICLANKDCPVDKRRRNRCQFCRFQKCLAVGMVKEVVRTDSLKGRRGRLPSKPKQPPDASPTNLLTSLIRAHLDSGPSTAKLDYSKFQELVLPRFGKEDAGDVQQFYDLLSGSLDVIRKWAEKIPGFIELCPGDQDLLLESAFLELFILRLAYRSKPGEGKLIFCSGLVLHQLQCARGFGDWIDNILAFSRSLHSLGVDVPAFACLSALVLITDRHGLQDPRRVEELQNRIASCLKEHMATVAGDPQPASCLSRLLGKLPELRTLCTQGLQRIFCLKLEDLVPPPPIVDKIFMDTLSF
# T1 sequence (P22736 whole entry): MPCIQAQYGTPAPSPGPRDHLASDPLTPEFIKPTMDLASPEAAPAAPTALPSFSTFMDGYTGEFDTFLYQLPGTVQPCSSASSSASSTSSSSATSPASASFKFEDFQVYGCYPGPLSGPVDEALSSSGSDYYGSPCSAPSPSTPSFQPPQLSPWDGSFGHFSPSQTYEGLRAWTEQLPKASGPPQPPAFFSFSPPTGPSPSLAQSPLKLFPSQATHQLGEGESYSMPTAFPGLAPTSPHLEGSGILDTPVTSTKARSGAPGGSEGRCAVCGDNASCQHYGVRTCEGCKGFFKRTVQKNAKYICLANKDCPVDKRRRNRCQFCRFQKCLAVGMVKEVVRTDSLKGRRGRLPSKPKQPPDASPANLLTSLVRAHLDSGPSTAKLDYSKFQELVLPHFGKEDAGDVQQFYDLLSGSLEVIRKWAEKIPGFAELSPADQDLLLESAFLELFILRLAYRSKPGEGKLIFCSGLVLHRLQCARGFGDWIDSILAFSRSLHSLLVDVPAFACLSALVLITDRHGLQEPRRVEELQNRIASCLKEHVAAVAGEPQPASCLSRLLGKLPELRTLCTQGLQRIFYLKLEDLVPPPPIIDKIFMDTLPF
# Sequence of Nuclear receptor subfamily 4 group A member 2 (Homo sapiens) (P43354 whole entry, the tested form may be a part): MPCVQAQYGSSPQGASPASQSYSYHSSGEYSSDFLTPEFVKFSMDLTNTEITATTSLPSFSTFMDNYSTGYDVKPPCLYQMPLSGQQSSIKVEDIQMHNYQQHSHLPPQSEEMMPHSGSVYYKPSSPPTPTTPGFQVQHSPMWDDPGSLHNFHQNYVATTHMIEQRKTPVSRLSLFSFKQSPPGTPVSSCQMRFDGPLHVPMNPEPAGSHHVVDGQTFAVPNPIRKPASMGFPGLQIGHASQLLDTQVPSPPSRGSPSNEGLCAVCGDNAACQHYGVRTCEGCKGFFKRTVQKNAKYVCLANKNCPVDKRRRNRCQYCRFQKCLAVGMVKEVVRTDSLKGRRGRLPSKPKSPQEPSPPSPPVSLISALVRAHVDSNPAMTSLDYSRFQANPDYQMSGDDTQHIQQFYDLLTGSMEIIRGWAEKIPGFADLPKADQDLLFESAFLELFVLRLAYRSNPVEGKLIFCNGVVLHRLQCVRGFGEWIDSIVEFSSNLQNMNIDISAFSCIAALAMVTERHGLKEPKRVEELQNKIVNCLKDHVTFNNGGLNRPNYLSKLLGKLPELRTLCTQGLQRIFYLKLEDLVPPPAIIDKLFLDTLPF
smiles,measurement,setting,value
CCCCCCCC(=O)c1c(O)cc(O)cc1CC(=O)OCC [CYTOSPORONE B],inhibition,Mus musculus [1],Active
same,Activity,BGC-823 [2],inactive
same,Activity,[3],inactive
same,Activity,Mus musculus [4],5.8 mM
same,Activity,[5],Active
same,Activity,[6],inactive
same,Activity,BGC-823 [7],Active
same,Activity,[8],inactive
same,Activity,BGC-823 [9],Active
same,Activity,[10],inactive
same,Activity,[11],inactive
same,Activity,[12],inactive
same,fold change (FC),[13],3
same,inhibition (INH),[14],>=40%
same,Activity,[15],Dose-dependent effect
same,fold change (FC),Mus musculus [16],3
same,Activity,HepG2,Active
same,inhibition (INH),SW-620,>70%
same,inhibition,NIH3T3,Active
same,Activity,[17],Active
same,fold change (FC),[18],6.23
same,Activity,Mus musculus [19],11.4 mM
same,EC50,[20],0.115 nM
same,Activity,[21],inactive
same,Activity,BGC-823 [22],Active
same,fold change (FC),[23],5
same,Activity,[24],Dose-dependent effect
same,Activity,[25],inactive
same,Activity,[26],Active
same,Activity,BGC-823 [27],Active
same,Activity,[28],inactive

# — ChEMBL document CHEMBL1221214, “Cytosporone B is an agonist for nuclear orphan receptor Nur77” (Nat Chem Biol, 2008)
